Measurements: ChEMBL document CHEMBL3414483, “New heterocyclic hybrids of pyrazole and its bioisosteres: design, synthesis and biological evaluation as dual acting antimalarial-antileishmanial agents” (Eur J Med Chem, 2015)
Values after ≈ are worked out from the molar mass of the structure shown.

What was measured:
Mus musculus [1] = experiment: Toxicity in mouse assessed as change in weight at 25 to 300 mg/kg, po measured for 3 days; type: organism-based; set-up: dose 25-300 mg/kg, route oral; settings: in vivo, 72 h
Outline: (§1)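 Male mice (26-32 g), six per group, fasted overnight and weighed. Compounds given orally as suspension in 1% gum acacia at 25, 50, 100, 200 and 300 mg/kg/day; vehicle control at up to 1 ml/100 g. Mortality recorded after 24 h; weight and deaths followed over 3 days post-dosing.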

Mus musculus [2] = experiment: Toxicity in mouse up to 100 mg/kg administered via parenteral route; type: organism-based; set-up: dose 100 mg/kg; settings: in vivo
Outline: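 Groups of six mice received intraperitoneal doses of 10, 25, 50, 75 and 100 mg/kg, with propylene glycol as the vehicle control.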

Leishmania aethiopica [3] = experiment: Ratio of miltefosine IC50 to compound IC50 for promastigote stage of Leishmania aethiopica; type: functional
Leishmania aethiopica [4] = experiment: Antileishmanial activity against amastigote stage of Leishmania aethiopica after 72 hrs by resazurin staining-based fluorescence assay; type: functional, organism-based
Outline: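 Axenic L. aethiopica amastigotes (50 µl of 2 × 10^7 cells/ml) exposed to serial dilutions at final 0.04–10 µg/ml for 72 h at 31 °C, humidified, 5% CO₂. Resazurin was added at 68 h and fluorescence read at 72 h (ex 530/em 590 nm). EC50 from sigmoidal dose–response fits, mean ± SD of triplicate experiments run in duplicate. Controls were medium alone and 1% DMSO.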

[5] = Toxicity in po dosed mouse; type: organism-based; settings: in vivo; outline: as §1
Leishmania aethiopica [6] = experiment: Ratio of amphotericin IC50 to compound IC50 for promastigote stage of Leishmania aethiopica; type: functional
Plasmodium berghei [7] = experiment: Antimalarial activity against Plasmodium berghei str. ANKA infected in Swiss albino mouse assessed as parasitemia at 0.048 mmol/kg/day, po qd […] by microscopic analysis relative to control; type: functional
Outline: (§2)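 Four-day suppressive test. Mice were infected iv on day 0 with 0.2 ml of 2 × 10^7 P. berghei ANKA-parasitized erythrocytes from a donor mouse, diluted in saline. From 2 h post-infection they were dosed orally at 0.048 mmol/kg/day for days 0–3, five mice per group. The vehicle was 7% Tween and 3% ethanol in water. On day 4, Giemsa smears were scored over 5 fields of about 100 RBC each. Suppression was calculated relative to the vehicle group, taken as 100%.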

Plasmodium berghei [8] = experiment: Antimalarial activity against Plasmodium berghei str. ANKA infected in Swiss albino mouse assessed as survival at 0.048 mmol/kg/day, po qd for 3 days by microscopic analysis relative to control; type: functional
Outline: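 P. berghei ANKA infected mice, 4-day suppressive test. Day 0: 0.2 ml of 2 x 10^7 parasitized erythrocytes given i.v. (donor blood, 20-30% parasitemia, diluted in saline). Oral dosing at 0.048 mmol/kg/day from 2 h post-infection, then days 1-3 at 24 h intervals. Vehicle 7% Tween, 3% ethanol in water. Five mice/group. Survival time recorded per mouse; mean compared with vehicle group.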

Leishmania aethiopica [9] = experiment: Antileishmanial activity against promastigote stage of Leishmania aethiopica after 24 hrs by alamar blue staining-based […]; type: functional, organism-based
Outline: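 L. aethiopica promastigotes, 3 × 10^6 per well, given compounds from DMSO stocks in three-fold dilutions at 10 to 0.04 µg/ml (final DMSO ≤0.1%), in duplicate, at room temperature (21 ± 1 °C). Alamar blue (resazurin) was added after 24 h and absorbance read 48 h later at 540 and 630 nm. Negative control was parasites, medium and DMSO.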

Plasmodium berghei [10] = experiment: Antimalarial activity against Plasmodium berghei str. ANKA infected in Swiss albino mouse assessed as supression of parasitemia at 0.048 mmol/kg/day, po qd for 3 days by microscopic analysis relative to control; type: functional; outline: as §2
Mus musculus [11] = experiment: Toxicity in mouse assessed as death at 25 to 300 mg/kg, po measured for 3 days; type: organism-based; set-up: dose 25-300 mg/kg, route oral; settings: in vivo, 72 h; outline: as §1
Plasmodium falciparum = experiment: Antiplasmodial activity against chloroquine-resistant Plasmodium falciparum RKL9 infected in human RBC assessed as effect on schizont maturation after 24 hrs by Geimsa staining-based assay; type: functional, organism-based; settings: RKL9, 24 h
Outline: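 P. falciparum RKL9 in continuous culture in human B(+) RBC, parasitemia adjusted to 1-1.5%, RPMI 1640 with 10% AB(+) serum. Two-fold serial dilutions, compounds in ethanol (final ≤0.5%), 24 h at 37 °C, duplicate wells. Schizonts per 100 asexual parasites counted on Giemsa smears; % schizont maturation inhibition = (1 − Nt/Nc) × 100.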

CC(=O)N(C1=NN(C(C)=O)C(c2cn(-c3ccc(Br)cc3)nc2-c2ccc([N+](=O)[O-])cc2)S1)c1ccccc1 (stereo unspecified)
Activity (Mus musculus [1]): Non-toxic
Activity (Mus musculus [2]): Non-toxic
Ratio IC50 (Leishmania aethiopica [3]): 225
IC50 (Leishmania aethiopica [4]): 0.13 µg/mL (≈ 0.215 µM)
MTD [5]: 300 mg/kg
Ratio IC50 (Leishmania aethiopica [6]): 3
Activity (Plasmodium berghei [7]): 12%
Survival (Plasmodium berghei [8]): 16.86 days
IC50 (Leishmania aethiopica [9]): 0.0142 µg/mL (≈ 0.0235 µM)
Activity (Plasmodium berghei [10]): 86.05%
Activity (Mus musculus [11]): Non-toxic

O=[N+]([O-])c1ccc(-c2nn(-c3ccc(Br)cc3)cc2C2CC(c3ccccc3)=NN2)cc1 (stereo unspecified)
Activity (Mus musculus [1]): Non-toxic
Activity (Mus musculus [2]): Non-toxic
IC50 (Leishmania aethiopica [4]): 1.11 µg/mL (≈ 2.27 µM)
IC50 (Plasmodium falciparum): 42 nM
MTD [5]: 300 mg/kg
Activity (Plasmodium berghei [7]): 4%
Survival (Plasmodium berghei [8]): 17.6 days
IC50 (Leishmania aethiopica [9]): 2.12 µg/mL (≈ 4.35 µM)
Activity (Plasmodium berghei [10]): 95.35%
Activity (Mus musculus [11]): Non-toxic

Cc1ccc(-c2nn(-c3ccc(C)cc3)cc2/C=N/N=c2/scc(-c3ccc(Br)cc3)n2-c2ccccc2)cc1
Activity (Mus musculus [1]): Non-toxic
Activity (Mus musculus [2]): Non-toxic
IC50 (Leishmania aethiopica [4]): 0.3 µg/mL (≈ 0.496 µM)
IC50 (Plasmodium falciparum): 41.8 nM
MTD [5]: 300 mg/kg
Activity (Plasmodium berghei [7]): 2%
Survival (Plasmodium berghei [8]): 16.84 days
IC50 (Leishmania aethiopica [9]): 0.0311 µg/mL (≈ 0.0514 µM)
Activity (Plasmodium berghei [10]): 97.67%
Activity (Mus musculus [11]): Non-toxic

O=C1CS/C(=N/N=C/c2cn(-c3ccc(Br)cc3)nc2-c2ccc([N+](=O)[O-])cc2)N1c1ccccc1
Activity (Mus musculus [1]): Non-toxic
Activity (Mus musculus [2]): Non-toxic
IC50 (Leishmania aethiopica [4]): 0.19 µg/mL (≈ 0.338 µM)
IC50 (Plasmodium falciparum): 39.2 nM
MTD [5]: 300 mg/kg
Activity (Plasmodium berghei [7]): 2%
Survival (Plasmodium berghei [8]): 16.44 days
IC50 (Leishmania aethiopica [9]): 0.0224 µg/mL (≈ 0.0399 µM)
Activity (Plasmodium berghei [10]): 97.67%
Activity (Mus musculus [11]): Non-toxic

CC(=O)N1N=C(c2ccccc2)CC1c1cn(-c2ccc(Br)cc2)nc1-c1ccc(C)cc1 (stereo unspecified)
Activity (Mus musculus [1]): Non-toxic
Activity (Mus musculus [2]): Non-toxic
IC50 (Leishmania aethiopica [4]): 2.77 µg/mL (≈ 5.55 µM)
IC50 (Plasmodium falciparum): 36.8 nM
MTD [5]: 300 mg/kg
Activity (Plasmodium berghei [7]): 3%
Survival (Plasmodium berghei [8]): 16.4 days
IC50 (Leishmania aethiopica [9]): 3.02 µg/mL (≈ 6.05 µM)
Activity (Plasmodium berghei [10]): 96.51%
Activity (Mus musculus [11]): Non-toxic

Cc1ccc(-n2cc(/C=N/NC(=S)Nc3ccccc3)c(-c3ccc([N+](=O)[O-])cc3)n2)cc1
Activity (Mus musculus [1]): Non-toxic
Activity (Mus musculus [2]): Non-toxic
IC50 (Leishmania aethiopica [4]): 0.23 µg/mL (≈ 0.504 µM)
IC50 (Plasmodium falciparum): 37.8 nM
MTD [5]: 300 mg/kg
Activity (Plasmodium berghei [7]): 5%
Survival (Plasmodium berghei [8]): 14 days
IC50 (Leishmania aethiopica [9]): 0.0241 µg/mL (≈ 0.0528 µM)
Activity (Plasmodium berghei [10]): 94.19%
Activity (Mus musculus [11]): Non-toxic
